Converted amounts (≈) assume the structure as drawn.
Legend:
[1] = tested on: Mycobacterium tuberculosis; test: Antimycobacterial activity against Mycobacterium bovis BCG assessed as clolony forming unit at 125 ug/ml after 21 days; format: functional, variant bovis BCG
Summary of the method: (§1)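 M. bovis BCG exposed to agent, with or without sucrose or 2.5% dextran, in log-phase and stationary-phase cultures. Bactericidal activity read as viable count (log CFU/ml) at day 7 and day 21. Values given as means ± SD.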

[2] = tested on: Mycobacterium tuberculosis; test: Antimycobacterial activity against Mycobacterium bovis BCG assessed as clolony forming unit at 125 ug/ml after 7 days in presence of sucrose; format: functional, variant bovis BCG; summary of the method: as §1
[3] = tested on: Mycobacterium tuberculosis; test: Antimycobacterial activity against Mycobacterium bovis BCG assessed as clolony forming unit at 125 ug/ml after 7 days; format: functional, variant bovis BCG; summary of the method: as §1
[4] = tested on: Mycobacterium tuberculosis; test: Antimycobacterial activity against Mycobacterium bovis BCG carrying pMV261; format: functional; details: Mycobacterium tuberculosis variant bovis BCG
Summary of the method: (§2)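 MIC by agar method on 7H11 supplemented with OADC. M. bovis BCG carried empty pMV261, or pMV261 overexpressing EthA or EthR from the constitutive hsp60 promoter. Results reported as MIC ranges in µg/ml.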

[5] = tested on: Mycobacterium tuberculosis; test: Antimycobacterial activity against Mycobacterium bovis BCG assessed as clolony forming unit at 125 ug/ml after 21 days in presence of destrin; format: functional, variant bovis BCG; summary of the method: as §1
[6] = tested on: Mycobacterium tuberculosis; test: Antimycobacterial activity against Mycobacterium bovis BCG assessed as clolony forming unit at 125 ug/ml after 7 days in presence of dextrin; format: functional, variant bovis BCG; summary of the method: as §1
[7] = tested on: Mycobacterium tuberculosis; test: Antimycobacterial activity against Mycobacterium bovis BCG carrying pMV261::ethA; format: functional; details: Mycobacterium tuberculosis variant bovis BCG; summary of the method: as §2
[8] = tested on: Mycobacterium tuberculosis; test: Antimycobacterial activity against Mycobacterium bovis BCG carrying pMV261::ethR; format: functional; details: Mycobacterium tuberculosis variant bovis BCG; summary of the method: as §2
[9] = tested on: Mycobacterium tuberculosis; test: Antimycobacterial activity against Mycobacterium bovis BCG assessed as clolony forming unit at 125 ug/ml after 21 days in presence of sucrose; format: functional, variant bovis BCG; summary of the method: as §1
[10] = tested on: Mycobacterium tuberculosis; test: Antimycobacterial activity against Mycobacterium bovis BCG assessed as clolony forming unit at 313 ug/ml after 21 days in presence of destrin; format: functional, variant bovis BCG; summary of the method: as §1
[11] = tested on: Mycobacterium tuberculosis; test: Antimycobacterial activity against Mycobacterium bovis BCG assessed as clolony forming unit at 313 ug/ml after 7 days; format: functional, variant bovis BCG; summary of the method: as §1
[12] = tested on: Mycobacterium tuberculosis; test: Antimycobacterial activity against Mycobacterium bovis BCG assessed as clolony forming unit at 313 ug/ml after 7 days in presence of sucrose; format: functional, variant bovis BCG; summary of the method: as §1
[13] = tested on: Mycobacterium tuberculosis; test: Antimycobacterial activity against Mycobacterium bovis BCG assessed as clolony forming unit at 313 ug/ml after 21 days; format: functional, variant bovis BCG; summary of the method: as §1
[14] = tested on: Mycobacterium tuberculosis; test: Antimycobacterial activity against Mycobacterium bovis BCG assessed as clolony forming unit at 313 ug/ml after 7 days in presence of dextrin; format: functional, variant bovis BCG; summary of the method: as §1
[15] = tested on: Mycobacterium tuberculosis; test: Antimycobacterial activity against Mycobacterium bovis BCG assessed as clolony forming unit at 313 ug/ml after 21 days in presence of sucrose; format: functional, variant bovis BCG; summary of the method: as §1
[16] = tested on: Mycobacterium tuberculosis; test: Antimycobacterial activity against Mycobacterium bovis BCG assessed as clolony forming unit at 4 ug/ml after 21 days in presence of sucrose; format: functional, variant bovis BCG; summary of the method: as §1
[17] = tested on: Mycobacterium tuberculosis; test: Antimycobacterial activity against Mycobacterium bovis BCG assessed as clolony forming unit at 4 ug/ml after 21 days; format: functional, variant bovis BCG; summary of the method: as §1
[18] = tested on: Mycobacterium tuberculosis; test: Antimycobacterial activity against Mycobacterium bovis BCG assessed as clolony forming unit at 4 ug/ml after 21 days in presence of destrin; format: functional, variant bovis BCG; summary of the method: as §1
[19] = tested on: Mycobacterium tuberculosis; test: Antimycobacterial activity against Mycobacterium bovis BCG assessed as clolony forming unit at 4 ug/ml after 7 days; format: functional, variant bovis BCG; summary of the method: as §1
[20] = tested on: Mycobacterium tuberculosis; test: Antimycobacterial activity against Mycobacterium bovis BCG assessed as clolony forming unit at 4 ug/ml after 7 days in presence of dextrin; format: functional, variant bovis BCG; summary of the method: as §1
[21] = tested on: Mycobacterium tuberculosis; test: Antimycobacterial activity against Mycobacterium bovis BCG assessed as clolony forming unit at 4 ug/ml after 7 days in presence of sucrose; format: functional, variant bovis BCG; summary of the method: as §1

Question: Which log10CFU/ml [1] does the source give for CC(=O)N[C@@H]1[C@@H](O)[C@H](O)[C@@H](CO)O[C@H]1SC(=S)N1CCCC1 here?
Answer: Its log10CFU/ml is 4.43.

Question: And the log10CFU/ml [2]?
Answer: Its log10CFU/ml is 6.25.

Question: And the log10CFU/ml [3]?
Answer: Its log10CFU/ml is 4.55.

Question: And the MIC [4]?
Answer: The MIC was 1 µg/mL (≈ 2.85 µM).

Question: And the log10CFU/ml [5]?
Answer: Its log10CFU/ml is 5.79.

Question: What about the log10CFU/ml [6] of the same compound?
Answer: Its log10CFU/ml is 6.07.

Question: And the MIC [7]?
Answer: Its MIC is 1 µg/mL (≈ 2.85 µM).

Question: What about the MIC [8] of the same compound?
Answer: Its MIC is 1 µg/mL (≈ 2.85 µM).

Question: What about the log10CFU/ml [9] of the same compound?
Answer: The log10CFU/ml was 5.76.

Question: With CC(=O)N[C@@H]1[C@@H](O)[C@H](O)[C@@H](CO)O[C@H]1SC(=S)N(C)C as the compound, how does the log10CFU/ml [10] read?
Answer: The log10CFU/ml was 5.91.

Question: What about the log10CFU/ml [11] of the same compound?
Answer: The log10CFU/ml was 5.91.

Question: What about the log10CFU/ml [12] of the same compound?
Answer: The log10CFU/ml was 6.41.

Question: What about the log10CFU/ml [13] of the same compound?
Answer: The log10CFU/ml was 5.2.

Question: And the log10CFU/ml [14]?
Answer: Its log10CFU/ml is 6.44.

Question: And the MIC [4]?
Answer: The MIC was 10 µg/mL (≈ 30.8 µM).

Question: And the log10CFU/ml [15]?
Answer: Its log10CFU/ml is 5.78.

Question: What about the MIC [7] of the same compound?
Answer: Its MIC is 10 µg/mL (≈ 30.8 µM).

Question: What about the MIC [8] of the same compound?
Answer: The MIC was 10 µg/mL (≈ 30.8 µM).

Question: For CCc1cc(C(N)=S)ccn1 [ETHIONAMIDE], which MIC [4] is on record?
Answer: Its MIC is 1 µg/mL (≈ 6.02 µM).

Question: And the MIC [7]?
Answer: Its MIC is 0.5 µg/mL (≈ 3.01 µM).

Question: And the MIC [8]?
Answer: The MIC was 10 µg/mL (≈ 60.2 µM).

Question: What does the source list for N.S=C(S)N1CCCC1 [PYRROLIDINE DITHIOCARBAMIC ACID, AMMONIUM SALT]?
Answer: log10CFU/ml [16]: 5.56; log10CFU/ml [17]: 4.41; log10CFU/ml [18]: 5.56; log10CFU/ml [19]: 4.65; MIC [4]: 0.5 µg/mL; log10CFU/ml [20]: 6.93; MIC [7]: 0.5 µg/mL; MIC [8]: 0.25 µg/mL; log10CFU/ml [21]: 6.05

Reference: ChEMBL document CHEMBL1667806, “Synthesis and evaluation of anti-tubercular activity of new dithiocarbamate sugar derivatives” (2011)
